Screening data from PubChem BioAssay.
ARNT TACC3 PPI – disrupts binding between human ARNT and TACC3; 390,000 compounds, 0.66% hits; AlphaScreen His-ARNT PAS-B/GST-TACC3 binding, luminescence; TACC3 fragment carries E629A point mutation; AID 623870; inhibition, % at 9.99 µM;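 active = mean inhibition of replicates at least 50% and at least half of replicates each reaching 50%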;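 also: 0% = complete ARNT plus TACC3 wells and 100% = ARNT alone without TACC3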
CAL PDZ FP-1 – CAL PDZ (human) peptide binding inhibition; Q9HD26; purified CAL PDZ, TMR-peptide fluorescence polarization, 1 h; inhibition, % at 24.9 µM; 300,000 compounds, 0.92% hits;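 active = mean inhibition of at least 30% with at least half of replicates also reaching 30%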;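 also: 0% = DMSO neutral control and 100% = excess unlabeled competitor peptide PRC23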
CAL PDZ FP-2 – blocks peptide binding to human CAL PDZ domain; purified CAL PDZ, TMR-peptide fluorescence polarization, 1 h; inhibition, % at 20 µM; 330,000 compounds, 0.02% hits; AID 504414;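 active = highest replicate inhibition of at least 40%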;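 also: plate controls were DMSO neutral control wells for no effect and unlabeled competitor peptide control wells for full effect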
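Control set: unlabelled peptide and DMSO controls / Material: purified CerCALP PDZ construct / Timing: 1 h incubation at room temperature before polarization reading / Doses: 20 µM, one dose / Detection: fluorescence polarization (mP)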
An asterisk follows results filed as active; . = no result given; ! = a repeat was not active. In the library only some 1.2% were active in any assay of this set; here they are far more common.

SMILES | ARNT TACC3 PPI | CAL PDZ FP-1 | CAL PDZ FP-2
O=C(Nc1nnc(SCc2ccc(F)cc2)s1)c1cccnc1Cl | -3 | -4 | -1
Cc1ccc(/C=C2\CCOC2=O)cc1 | -12 | -2 | -1
Cc1ccc(NC(=O)Nc2ccc3c(c2)C(=O)N(C)[C@@H]2CC[C@H](CC(=O)NCC(F)(F)F)O[C@@H]2CO3)cc1 | -7 | . | .
CCCc1nc2c(=O)n(C)c(=O)nc-2n(C)n1 | 10 | 5 | 1
C[C@H]1CN([C@@H](C)CO)C(=O)c2cc(-c3cccc(F)c3)cnc2O[C@@H]1CN(C)C | -2 | . | .
O=C(N/N=C\c1ccccn1)c1cccc(C(=O)N/N=C\c2ccccn2)n1 | 7 | 8 | 3
C=CCn1c(SCC(=O)/C(C#N)=C(\C)N)nc2sc(CC)cc2c1=O | 0 | 40*! | 0
COc1ccc(NC(=O)N(C)C[C@@H]2Oc3ccc(NC(=O)Cc4ccccc4)cc3C(=O)N([C@@H](C)CO)C[C@@H]2C)cc1 | -1 | . | .
S=c1[nH]nc(-c2cc(-c3ccccc3)n[nH]2)n1/N=C/c1c(Cl)cccc1Cl | -4 | 0 | 0
CN/C=C1\C(=O)C(C)(C)Oc2ccc3ccc(=O)oc3c21 | 4 | -1 | 1
O=C(O)/C=C/c1ccc(S(=O)(=O)Nc2ccccc2C(=O)Nc2ccc(F)cc2)cc1 | 47* | -4 | 0
Cc1[nH]n(-c2ccccc2)c(=O)c1/C=N/NC(=O)C(C)C | 70* | . | 0
O=C1/C(=C/c2cccnc2)Oc2cc(OS(=O)(=O)c3ccc(F)cc3)ccc21 | 60* | -2 | .
CN1CCN(c2nc(-c3ccc(Br)cc3)nnc2-c2ccccc2)CC1 | 14 | -1 | -4
Cc1ccc(NC(=S)NNC(=O)c2nnn(-c3ccccc3)c2C)cc1 | 59* | -2 | -1
C[C@H](CO)N1C[C@H](C)[C@H](CN(C)C(=O)CC2CC2)Oc2cc(-c3ccncc3)ccc2S1(=O)=O | -5 | . | .
O=C(CN1CCOCC1)N[C@@H]1CC[C@H](CCn2cc(C3CCCCC3)nn2)O[C@@H]1CO | -19 | . | .
O=C(C1CCCC1)N1CCCCN2[C@H](CO)[C@@H](c3ccc(-c4ccncc4)cc3)[C@H]2C1 | -9 | . | .
COc1ccccc1-c1ccc(SCc2ccc(F)cc2)nn1 | 10 | 80* | 5
Cc1ccccc1S(=O)(=O)N1C[C@H](O)COC[C@@H]2O[C@@H](CC(=O)NCCc3ccccc3)CC[C@H]21 | 10 | . | .
C[C@H](CO)N1C[C@H](C)[C@H](CN(C)C(=O)NC2CCCCC2)Oc2ccc(NS(=O)(=O)c3cn(C)cn3)cc2C1=O | -3 | . | .
N[C@@H]1CC[C@@H](CCn2cc(-c3cccc(F)c3)nn2)O[C@H]1CO | 5 | . | .
CN1C(=O)c2ccccc2C(C(=O)O)C1c1cn(C)c2ccccc12 (stereo not drawn) | -5 | 41* | .
O=C(N/N=C\c1ccncc1)c1ccccc1O | 5 | -7 | -2
CN=c1scc(-c2ccccc2F)n1/N=C/c1ccc[nH]1 | 14 | 4 | 0
SMILES | ARNT TACC3 PPI | CAL PDZ FP-1 | CAL PDZ FP-2
COc1ccc(C(=O)NC(=S)NCc2ccc(-c3nc4ccccc4o3)cc2)cc1OC | 0 | -4 | -2
COc1ccccc1Nc1nc(N)nc(CSc2ncccn2)n1 | 3 | 69* | -1
c1cncc(Nc2nc(-c3cccs3)cs2)c1 | 2 | -5 | 1
C[C@H](CO)N1C[C@H](C)[C@H](CN(C)S(=O)(=O)c2ccc(Cl)cc2)Oc2c(NC(=O)Nc3cccc4ccccc34)cccc2C1=O | -11 | . | .
C=CC[C@H](O)c1ccc(O)c(F)c1 | -10 | . | .
O=C(NNC(=O)c1ccccn1)c1ccc(OC(F)F)cc1 | 71* | -3 | 2
Cc1ccc(S(=O)(=O)N[C@H]2CC[C@@H](CCNC(=O)C3CCCCC3)O[C@@H]2CO)cc1 | -14 | . | .
Cc1nc2ccccc2n1CC(=O)N/N=C\c1ccccn1 | 40* | -5 | 0
O=C(CSc1cccc2cccnc12)N/N=C/c1ccc(O)cc1 | 27 | 8 | -4
Cn1c2ccccc2c2nnc(SCC(=O)Nc3cccc(C(=O)O)c3)nc21 | 47* | -2 | -4
COc1ccc(NC(=O)N(C)C[C@H]2OCc3ccccc3-c3ccccc3C(=O)N([C@@H](C)CO)C[C@H]2C)c(OC)c1 | 0 | . | .
